Bioassay records deposited in PubChem by Broad Institute.
KDM4C inh = blocks human GASC-1 (KDM4C) demethylase activity. GST-KDM4C 2-372, H3K9me3 peptide, LANCE TR-FRET. inhibition, % at 12.5 µM. Q9H3R0. 0.15% of 96,000 active. AID 720574;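 active = mean replicate inhibition above about 25%, with at least 55% of replicates also reaching it, limit read from the data, passing the limit was not always enough; inconclusive = only one of those two conditions met; inactive = neither condition met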
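reagent = H3K9me3 peptide substrate, Fe(II), 2-oxoglutarate | system = GST-tagged GASC-1 (JMJD2C) catalytic fragment, aa 2-372 | amount = enzyme final amount 10 nM | read-out = Fall in 671/618 emission ratio as inhibition | medium = HEPES buffer, pH 7.5, plus ascorbate | schedule = 30 min reaction, 60 min detection, RT | measured by = LANCE TR-FRET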
IDH1 R132H inh = inhibitors of human IDH1 R132H. inhibition, % at 10 µM. IDH1 R132H reductase, diaphorase/resazurin fluorescence, 60 min. 0.18% of 70,000 active; in the data active = inhibition above about 34%; inconclusive = no clear call, values can overlap the other calls; inactive = below about 11%;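 also: 0% = DMSO and 100% = no enzyme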
Target sequence (O75874 whole entry R132H): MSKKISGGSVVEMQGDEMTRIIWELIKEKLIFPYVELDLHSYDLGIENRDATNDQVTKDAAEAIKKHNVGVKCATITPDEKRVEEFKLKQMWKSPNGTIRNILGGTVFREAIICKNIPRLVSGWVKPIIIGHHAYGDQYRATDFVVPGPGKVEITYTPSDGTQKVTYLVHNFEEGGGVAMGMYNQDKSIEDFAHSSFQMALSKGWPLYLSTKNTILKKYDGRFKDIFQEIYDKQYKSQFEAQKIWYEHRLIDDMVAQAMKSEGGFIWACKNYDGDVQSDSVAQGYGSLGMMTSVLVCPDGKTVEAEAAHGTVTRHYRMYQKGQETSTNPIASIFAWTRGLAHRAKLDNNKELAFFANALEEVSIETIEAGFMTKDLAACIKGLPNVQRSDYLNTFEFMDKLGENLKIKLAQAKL
T cruzi growth-1 = T. cruzi proliferation inhibition; T. cruzi beta-gal in NIH3T3, GalScreen luminescence, 90 h; inhibition, % at 8.34 µM; 5.9% of 77,000 active; AID 624255;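 active = mean inhibition above about 93%, with at least 55% of replicates each passing it, limit read from the data, passing the limit was not always enough; inconclusive = only one of those two conditions holds; inactive = neither condition holds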
Pf Dd2 growth = blocks growth of Plasmodium falciparum Dd2 parasites | 2.3% of 94,000 active | activity change, % at 10 µM | AID 1159554 | P. falciparum Dd2 growth, SYBR Green, 72 h; hits give low values; in the data active = activity change below about -80%; inconclusive = no clear call, values can overlap the other calls
T cruzi growth-2 = blocks T. cruzi growth in NIH3T3 host cells; shares compounds with T cruzi growth-1; T. cruzi beta-gal in NIH3T3, GalScreen luminescence, 90 h; inhibition, % at 8.35 µM; 72% of 5,600 active;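 active = mean replicate inhibition above about 95% and at least 55% of replicates individually reaching it, limit read from the data; inconclusive = only one of the two criteria is met; inactive = neither criterion is met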
T cruzi growth-3 = Trypanosoma cruzi proliferation inhibition. T. cruzi beta-gal in NIH3T3, GalScreen luminescence, 90 h. inhibition, % at 2.09 µM. AID 651740. shares compounds with T cruzi growth-1. 21% of 5,600 active;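 active = mean inhibition above about 95%, with at least 55% of replicates also reaching it, limit read from the data; inconclusive = meets just one of the two conditions; inactive = meets neither condition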;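 also: plate controls were neutral control median for no effect and positive control median for full effect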
3T3 cytotox = kills mouse NIH/3T3 fibroblasts. shares compounds with T cruzi growth-1. NIH/3T3 viability, CellTiter-Glo ATP luminescence, 90 h. cytotoxicity (signal decrease), % at 8.35 µM. 14% of 5,600 active;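 active = mean signal decrease across replicates above about 35% based on untreated-well scatter, with enough replicates individually passing, limit read from the data; inconclusive = no rule stated though some were filed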;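 also: 0% = median of neutral control wells and 100% = median of positive control wells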
3T3 cytotox 2 = kills mouse NIH/3T3 fibroblasts; 56% of 5,600 active; inhibition, % at 24.9 µM; shares compounds with T cruzi growth-1; AID 651744; NIH/3T3 viability, CellTiter-Glo ATP luminescence, 90 h;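 active = mean loss of cell viability signal at or above a set limit, and enough replicates individually reaching it; inconclusive = meets only the mean limit or only the replicate share; inactive = meets neither condition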;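 also: 0% = median of neutral control wells and 100% = median of positive control wells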
Numbers without * were called inactive; ? = inconclusive; / = no result shown. A selection: hits, their analogues and other compounds. The true share with any hit is near 5.9%.

SMILES	KDM4C inh	IDH1 R132H inh	T cruzi growth-1	Pf Dd2 growth	T cruzi growth-2	T cruzi growth-3	3T3 cytotox	3T3 cytotox 2
COC(=O)CC(O)(CCCC(C)(C)O)C(=O)O[C@@H]1C(OC)=C[C@]23CCCN2CCc2cc4c(cc2[C@@H]13)OCO4 (stereo not given in full)	/	0	/	/	/	/	/	/
O=C(COc1ccc([N+](=O)[O-])cc1)Nc1ccc2oc(-c3ccc(F)cc3)nc2c1	/	0	/	/	/	/	/	/
COC(=O)C1c2c(oc3cc(CO)cc(O)c3c2=O)C=CC1O (stereo not given)	/	2	/	/	/	/	/	/
C[C@H](CO)N1C[C@H](C)[C@@H](CN(C)Cc2ccncc2)OCCCC[C@H](C)Oc2ccc(NC(=O)Nc3ccc(C(F)(F)F)cc3)cc2C1=O	-1	-1	101*	-25	103*	82	-29	42*
CC(C)C#Cc1ccc([C@H]2[C@H]3CN(S(=O)(=O)Cc4ccccc4)CCCCN3[C@H]2CO)cc1	0	/	110*	-3	106*	46	27	21
COc1ccc(C#Cc2ccc([C@@H]3[C@@H](CO)N4CCCCN(C(=O)Nc5ccccc5F)C[C@@H]34)cc2)cc1	-1	/	127*	-91*	99*	114*	-42	51*
C[C@H]1CCCCO[C@@H](CN(C)Cc2ccc3c(c2)OCO3)[C@@H](C)CN([C@@H](C)CO)C(=O)c2cc(N(C)C)ccc2O1	/	1	11	-9	/	/	/	/
COc1ccccc1C#Cc1ccc2c(c1)O[C@@H](CN(C)Cc1ccccc1)[C@@H](C)CN([C@H](C)CO)S2(=O)=O	4	0	122*	-6	107*	113*	-27	-39
Cc1noc(C)c1S(=O)(=O)Nc1ccc2c(c1)C(=O)N([C@@H](C)CO)C[C@@H](C)[C@@H](CN(C)Cc1ccc(C(F)(F)F)cc1)OCCCC[C@@H](C)O2	-2	2	99*	-18	94	112*	19	106*
CN1c2ccc(-c3cccc(C#N)c3)cc2[C@@H]2[C@@H](CCN2S(=O)(=O)c2ccccc2F)[C@@H]1CO	-1	/	92*	-33	108*	70	?	6
C[C@@H]1CCCCO[C@@H](CN(C)C)[C@H](C)CN([C@@H](C)CO)C(=O)c2cc(NC(=O)c3ccncc3)ccc2O1	2	4	100*	29	-11	-38	-9	-4
C[C@@H]1CCCCO[C@H](CN(C)S(=O)(=O)c2ccccc2)[C@@H](C)CN([C@H](C)CO)C(=O)c2cc(NC(=O)Nc3ccc(C(F)(F)F)cc3)ccc2O1	0	-1	115*	-75	?	-28	13	2
COCC(=O)N1CCCCN2[C@H](CO)[C@@H](c3ccc(-c4ccc(OC)cc4)cc3)[C@H]2C1	0	/	97*	27	32	18	5	10
Cn1cnc(S(=O)(=O)N2CCCCN3[C@H](CO)[C@H](c4ccc(-c5ccccc5)cc4)[C@@H]3C2)c1	-1	/	55	29	/	/	/	/
CCCC#Cc1ccc([C@@H]2[C@@H](CO)N3CCCCN(S(=O)(=O)c4ccccc4C)C[C@H]23)cc1	1	/	119*	-55	105*	?	14	106*
O=C(CCN1C(=O)c2cccc3cccc(c23)C1=O)N1CCN(c2ncccn2)CC1	/	0	/	/	/	/	/	/
COC(=O)c1ccccc1NC(=O)CCSc1ccc(C)cc1	/	0	/	/	/	/	/	/
COc1ccc(S(=O)(=O)N2C[C@H](O)COC[C@H]3O[C@@H](CC(=O)N[C@H]4CCN(Cc5ccccc5)C4)CC[C@@H]32)cc1	-2	/	?	/	84	40	-17	-1
Cc1c2c(=O)[nH]ncc2c(-c2ccccc2)n1CCSCc1c(F)cccc1Cl	/	1	/	/	/	/	/	/
Cc1ccc(OCC(=O)Nc2ccccc2-c2nc3ccccc3s2)cc1C	/	0	/	/	/	/	/	/
CCCN(C)C[C@@H]1Oc2cc(C#Cc3cccc(F)c3)ccc2S(=O)(=O)N([C@H](C)CO)C[C@@H]1C	0	0	108*	/	107*	55	15	106*
CC(C)C#Cc1ccc2c(c1)O[C@@H](CN(C)Cc1ccccn1)[C@H](C)CN([C@@H](C)CO)S2(=O)=O	/	/	?	-66	108*	51	55*	95*
CC(C)CC#Cc1ccc2c(c1)O[C@H](CN(C)Cc1ccc(F)cc1)[C@H](C)CN([C@@H](C)CO)S2(=O)=O	/	0	84	-59	/	/	/	/
CCCn1nnc(NC(=O)COc2ccc(C)cc2C)n1	/	0	/	/	/	/	/	/
